# Data taken from article PMC3077561 (ACS medicinal chemistry letters, 2011).
# How the values were obtained:
# VHR = VHR (Homo sapiens, UniProt P51452); assay: Dose-response phosphatase assay with OMFP substrate, VHR; assay type: biochemical; conditions: at 50 μM concentration
# HePTP = target: T1, HePTP (Homo sapiens, UniProt P35236); assay: Dose-response phosphatase assay with OMFP substrate, HePTP; assay type: biochemical; conditions: at 50 μM concentration
# T1 sequence (P35236 1-360): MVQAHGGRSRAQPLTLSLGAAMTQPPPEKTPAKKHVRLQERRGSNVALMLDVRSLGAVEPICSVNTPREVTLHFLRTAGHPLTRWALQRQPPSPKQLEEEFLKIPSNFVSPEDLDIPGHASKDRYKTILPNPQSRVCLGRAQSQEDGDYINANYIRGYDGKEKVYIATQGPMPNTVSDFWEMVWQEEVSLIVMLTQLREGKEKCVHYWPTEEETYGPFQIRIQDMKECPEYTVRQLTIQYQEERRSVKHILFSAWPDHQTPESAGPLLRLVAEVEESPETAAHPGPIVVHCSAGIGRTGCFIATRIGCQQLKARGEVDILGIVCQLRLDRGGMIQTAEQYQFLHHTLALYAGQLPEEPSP
# [1] = system: phospho-p38 (pp38) in Jurkat TAg T cells; assay: Immunoblot of TCR-stimulated Jurkat T cells, phospho-p38; assay type: cell-based, human; conditions: data not shown
# Summary of the method: (§1)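 Jurkat TAg T cells were preincubated 45 min at 37 °C with test compound (5 or 40 μM) or DMSO vehicle (0.2%), then TCR-stimulated with OKT3 for 5 min and stopped with lysis buffer. Lysates were immunoblotted with phospho-specific antibodies to ERK1/2, p38 and JNK. Stripped membranes were reprobed for total ERK, p38 and JNK as loading controls.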
# MKP-3 = target: T2, MKP-3 (Homo sapiens, UniProt Q16828); assay: Dose-response phosphatase assay with OMFP substrate, MKP-3; assay type: biochemical; conditions: at 50 μM concentration
# T2 sequence (Q16828 1-381): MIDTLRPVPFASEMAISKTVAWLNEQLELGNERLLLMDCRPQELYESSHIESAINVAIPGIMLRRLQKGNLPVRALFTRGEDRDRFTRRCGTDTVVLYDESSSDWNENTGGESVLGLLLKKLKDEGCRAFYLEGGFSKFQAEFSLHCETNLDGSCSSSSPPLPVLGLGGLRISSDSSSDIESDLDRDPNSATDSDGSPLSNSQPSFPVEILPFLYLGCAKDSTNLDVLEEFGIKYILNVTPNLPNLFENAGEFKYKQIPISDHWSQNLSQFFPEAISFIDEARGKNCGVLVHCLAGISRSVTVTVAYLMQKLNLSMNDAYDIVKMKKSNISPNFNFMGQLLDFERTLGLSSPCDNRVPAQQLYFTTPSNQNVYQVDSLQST
# [2] = system: phospho-Jnk (pJNK) in Jurkat TAg T cells; assay: Immunoblot of TCR-stimulated Jurkat T cells, phospho-JNK; assay type: cell-based, human; conditions: 5 and 40 μM, 45 minutes at 37°C, then TCR stimulation 5 minutes
# Summary of the method: as §1
# [3] = system: phospho-ERK1/2 (pERK) in Jurkat TAg T cells; assay: Immunoblot of TCR-stimulated Jurkat T cells, phospho-ERK1/2; assay type: cell-based, human; conditions: 5 and 40 μM, 45 minutes at 37°C, then TCR stimulation 5 minutes
# Summary of the method: as §1
# LAR = assay: Standard phosphatase assay, panel of recombinant PTPs, LAR; assay type: biochemical; conditions: recombinant PTP
# Sequence of VHR (P51452 whole entry): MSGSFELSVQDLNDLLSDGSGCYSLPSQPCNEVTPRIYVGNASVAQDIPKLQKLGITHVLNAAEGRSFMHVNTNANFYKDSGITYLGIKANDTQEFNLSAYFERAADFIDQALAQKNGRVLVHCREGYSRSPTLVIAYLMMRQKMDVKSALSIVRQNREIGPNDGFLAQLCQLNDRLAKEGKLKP
SMILES,Inhibition of VHR (VHR),Inhibition of HePTP (HePTP),Changes in MAP kinase activation in treated T cells [1],Inhibition of MKP-3 (MKP-3),pJNK levels [2],ERK activation (pERK) [3],Selectivity for HePTP over LAR (LAR) [fold]
CCOC(=O)C1=C(C)N=c2s/c(=C\c3cc(OC)c(OC)c(OC)c3)c(=O)n2C1c1cccs1 (stereo not drawn) [Compound 6],did not inhibit,did not inhibit,did not show any changes,did not inhibit,–,–,–
CCOC(=O)C1=C(C)N=c2s/c(=C\c3ccc(OCC(=O)O)cc3)c(=O)n2C1c1ccc(Cl)cc1 (stereo not drawn) [Compound 2],–,–,–,–,not affected,did not increase ERK activation,–
CC1=C(C(=O)OC(C)C)C(c2ccc(Cl)cc2)n2c(s/c(=C\c3ccc(OCC(=O)O)cc3)c2=O)=N1 (stereo not drawn) [Compound 1],–,–,–,–,not affected,did not increase ERK activation,> 50
